In the library only some 3.8% were active in any assay of this set; here they are far more common.
KCNQ1 act – human KCNQ1 channel potentiation or activation | B-score at 10 µM | AID 2648 | 310,000 compounds, 0.35% hits | P51787 | CHO-K1 KCNQ1, thallium flux FluxOR fluorescence; hits give high values;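 active = fluorescence ratio B-score, a plate-corrected score, at least three library SD, with initial intensity B-score within 5 SD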
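Assay system: CHO-K1 cells stably expressing KCNQ1. Medium: assay buffer for compound exposure, DMSO matched across wells. Timing: 37 °C overnight plating, 90-min dark dye load, 20-min compound pretreatment. Signal: kinetic FluxOR fluorescence, 10 s baseline plus 110 s post-stimulus.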
KCNK3 block – human KCNK3 channel inhibition, primary screen. O14649. CHO-KCNK3 thallium flux, FluxOR fluorescence; hits give low values. B-score at 10 µM. 340,000 compounds, 0.84% hits. AID 602410;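 active = B-score under library mean minus 4 SD, starting fluorescence ratio at most library mean plus 5 SD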;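 note: more negative B-score means stronger inhibition of thallium flux through KCNK3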
hERG protect – compounds protecting human hERG from proarrhythmic drug block. CHO-hERG, FluxOR thallium flux, dofetilide IC70 present. activation (rescue from dofetilide block), less the hit threshold, % at 10 µM. 310,000 compounds, 0.51% hits;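 active = activation above the mean of controls blocked by dofetilide plus 5 SD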;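 note: thallium influx through hERG after potassium depolarization seen as dye fluorescence rise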
Target sequence (Q12809 whole entry, looked up): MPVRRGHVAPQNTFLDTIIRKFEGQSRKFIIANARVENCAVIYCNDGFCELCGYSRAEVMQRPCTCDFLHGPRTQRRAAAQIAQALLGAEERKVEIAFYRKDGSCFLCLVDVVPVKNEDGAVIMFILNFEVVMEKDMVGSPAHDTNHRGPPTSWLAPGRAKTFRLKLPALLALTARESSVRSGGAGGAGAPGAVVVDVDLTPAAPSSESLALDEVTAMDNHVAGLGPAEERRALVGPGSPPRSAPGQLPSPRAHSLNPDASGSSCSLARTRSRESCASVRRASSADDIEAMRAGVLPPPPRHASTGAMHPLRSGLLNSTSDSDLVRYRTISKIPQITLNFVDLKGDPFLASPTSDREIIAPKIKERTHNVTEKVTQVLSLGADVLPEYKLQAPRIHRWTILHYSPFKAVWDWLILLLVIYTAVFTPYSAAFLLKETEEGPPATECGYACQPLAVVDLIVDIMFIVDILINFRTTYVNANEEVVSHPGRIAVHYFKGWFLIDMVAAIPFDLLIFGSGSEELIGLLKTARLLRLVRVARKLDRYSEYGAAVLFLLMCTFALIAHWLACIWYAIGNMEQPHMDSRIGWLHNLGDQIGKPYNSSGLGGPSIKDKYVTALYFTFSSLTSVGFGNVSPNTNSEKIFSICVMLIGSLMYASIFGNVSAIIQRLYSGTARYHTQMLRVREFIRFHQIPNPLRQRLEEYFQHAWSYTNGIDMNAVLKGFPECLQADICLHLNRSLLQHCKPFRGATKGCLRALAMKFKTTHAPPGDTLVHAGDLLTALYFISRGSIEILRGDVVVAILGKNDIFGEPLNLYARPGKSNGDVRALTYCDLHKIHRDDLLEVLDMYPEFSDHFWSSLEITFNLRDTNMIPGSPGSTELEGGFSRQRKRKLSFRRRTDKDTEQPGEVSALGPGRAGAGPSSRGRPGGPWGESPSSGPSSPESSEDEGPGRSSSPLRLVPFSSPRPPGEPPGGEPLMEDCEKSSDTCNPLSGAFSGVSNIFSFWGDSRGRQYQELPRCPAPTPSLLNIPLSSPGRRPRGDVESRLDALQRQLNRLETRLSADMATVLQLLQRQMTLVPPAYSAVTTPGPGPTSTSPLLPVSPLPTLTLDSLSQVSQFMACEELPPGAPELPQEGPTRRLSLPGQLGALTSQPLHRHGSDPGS
KCNQ1 block – blocks the human KCNQ1 potassium channel; P51787; CHO-K1 KCNQ1, FluxOR thallium flux fluorescence; hits give high values; B-score at 10 µM; 310,000 compounds, 1.3% hits;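 active = compounds whose thallium flux B-score, printed positive for inhibition, exceeds three library SD while starting fluorescence stays within three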;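 note: channel opened by potassium depolarization with thallium stimulus after 20 min compound exposure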
KCNK9 block – human KCNK9 channel inhibition | HEK293 KCNK9, FluxOR thallium flux fluorescence; hits give low values | Q9NPC2 | 310,000 compounds, 1.2% hits | B-score at 10 µM;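 active = ratio B-score over 3 SD below the library mean, with starting fluorescence within 5 SD of its mean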;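 note: negative B-score means less thallium flux so channel inhibition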
Kir21 inh – inhibitors of mouse Kir2.1 inward-rectifier potassium channel; HEK293-Kir2.1, FluxOR thallium flux fluorescence; hits give low values; B-score at 10 µM; 310,000 compounds, 0.85% hits; AID 1672;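 active = fluorescence ratio B-score at or below minus 3 SD of library scores, with starting-brightness B-score within 2 SD, cut at about -4.2 in these data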;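 note: channel flux triggered by added potassium and thallium sulfate stimulus; B-score of peak minus minimum fluorescence over baseline after thallium stimulus; more negative B-score means stronger Kir2.1 block with less thallium influx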
KCNQ1 block val – confirmation of human KCNQ1 potassium channel inhibitors; KCNQ1 cell line, FluxOR thallium flux fluorescence; AID 588353; shares compounds with KCNQ1 block; 1,600 compounds, 93% hits; inhibition, % at 10 µM;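 active = primary screen active, with duplicate mean exceeding buffer control mean plus 3 SD of buffer wells, cut at about 28% in these data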;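 note: 0% = buffer control ratio and 100% = XE991 inhibitor control ratio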
CHO KCNQ1 ctr – KCNQ1 inhibitor counter-screen hit in parental CHO cells | fluorescence ratio (Tl flux) at 10 µM | 1,600 compounds, 21% hits | AID 588366 | parental CHO-K1, FluxOR thallium flux fluorescence ratio; hits give low values; zero means no signal rise above baseline | shares compounds with KCNQ1 block;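 active = mean of duplicate thallium-flux fluorescence ratios in parental host cells more than 5 SD below the buffer control mean, cut at about 0.38 in these data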;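 note: ratio is peak minus minimum fluorescence divided by baseline fluorescence; actives read low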
KCNQ1 ephys val – blocks human KCNQ1 current in automated patch clamp. shares compounds with KCNQ1 block. 490 compounds, 20% hits. calls only at 10 µM. KCNQ1-CHO cells;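 active = KCNQ1 current drop exceeding 3 SD of negative control wells, seen in both duplicate runs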;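 note: steady state current during a 2 s step from -80 to +40 mV; negative values mean current inhibition and positive values mean potentiation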
KCNQ2 spec – rat KCNQ2 inhibition in KCNQ1 inhibitor specificity screen; shares compounds with KCNQ1 block; KCNQ2 cells, FluxOR thallium flux fluorescence; inhibition, % at 10 µM; 1,600 compounds, 71% hits; AID 651746;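 active = mean percent inhibition of the KCNQ2 thallium signal more than 5 SD above the buffer-only control wells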;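 note: KCNQ2 expressed in CHO cells; 0% = buffer control wells and 100% = XE-991 inhibitor control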
KCNQ1 KCNE1 spec – selectivity of KCNQ1 inhibitors: inhibition of human KCNQ1/KCNE1 channel; KCNQ1/KCNE1 cells, FluxOR thallium flux fluorescence; 1,600 compounds, 77% hits; shares compounds with KCNQ1 block; inhibition, % at 10 µM;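 active = mean percent inhibition of duplicate wells above the buffer-only control mean plus 3 SD of those controls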;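 note: 0% = buffer only wells and 100% = XE-991 inhibitor control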
KCNK9 inh conf – human KCNK9 inhibitor confirmation. shares compounds with KCNK9 block. HEK293 KCNK9 cells, FluxOR thallium flux fluorescence. inhibition, % at 10 µM. 4,900 compounds, 43% hits;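 active = thallium signal inhibited by more than 5 SD of the compound-free buffer control wells, on both duplicate plates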;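 note: 0% = assay buffer control wells without compound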
Kir2-1 spec – mouse Kir2.1 off-target activity of KCNK9 modulators. Kir2.1 cells, FluxOR thallium flux fluorescence. inhibition, % at 10 µM. shares compounds with KCNK9 block. 4,900 compounds, 4% hits;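 active = thallium signal drop more than 5 SD beyond the mean of the no-compound control wells, seen in both duplicate plates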;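 note: signal is fluorescence rise after thallium addition divided by baseline fluorescence; plate controls were assay buffer only for no effect and full block by chlorpromazine control for full effect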
HEK293 Tl ctr – non-induced cell nonspecific activity of KCNK9 modulators | shares compounds with KCNK9 block | non-induced KCNK9-HEK293, FluxOR thallium flux | inhibition, % at 10 µM | 4,900 compounds, 40% hits | AID 492997;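 active = thallium signal drop beyond 5 SD of the untreated control mean, on both duplicate plates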;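 note: plate controls were buffer only IC0 wells for no effect and SID17386958 at its maximal inhibitory level for full effect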
KCNK3 inh conf – human KCNK3 channel inhibition, confirmation assay | 2,400 compounds, 99% hits | shares compounds with KCNK3 block | CHO-KCNK3 thallium flux, FluxOR fluorescence; 0% buffer, 100% carvedilol maximal block | ratio percent of control, % at 10 µM;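 active = ratio percent of control, averaged over triplicates, above buffer control mean plus 5 SD, cut at about 64% in these data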;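 note: ratio is the fluorescence rise from min to max over baseline after thallium stimulus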
KCNK3 noninduced – KCNK3 inhibitor counter-screen hit in non-induced cells; shares compounds with KCNK3 block; thallium flux ratio (lower = more inhibition) at 10 µM; non-induced KCNK3 parental cells, FluxOR thallium flux; hits give low values; 2,400 compounds, 40% hits;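 active = thallium flux ratio, averaged over three wells, more than 5 SD below the buffer control mean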;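 note: host cells are CHO cells without KCNK3 induction; ratio is peak minus trough fluorescence over baseline then normalized to buffer controls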
The depositor's hits bear a star; i = inactive; nt = no result shown; + = active, no number.

SMILES	KCNQ1 act	KCNK3 block	hERG protect	KCNQ1 block	KCNK9 block	Kir21 inh	KCNQ1 block val	CHO KCNQ1 ctr	KCNQ2 spec	KCNQ1 KCNE1 spec	KCNK9 inh conf	Kir2-1 spec	HEK293 Tl ctr	others
CC(C)c1cc(C(=O)N2CCCC(C(=O)c3ccc4ccccc4c3)C2)on1 (centres undefined)	i	i	-18.4	6*	i	-0.15	0.0	0.496	90.7%*	35.0%*	i	i	i
CN(CC(=O)Nc1ccccc1-c1ccccc1)Cc1ccccc1Cl	i	-9.63*	-5.8	8*	-15.9*	0.47	75.5*	0.381	98.3%*	122.5%*	63.0%*	55.0%*	45.5%*	KCNK3 inh conf=120.3*;KCNK3 noninduced=0.134*
CCn1ncc(CN2CCCC(C(=O)c3cccc(OC(C)C)c3)C2)c1C (centres undefined)	i	i	-8.5	i	i	1.59	nt	nt	nt	nt	i	i	i
Cc1cc(C)cc(NC(=S)NCc2ccc3[nH]c4c(c3c2)CCCC4)c1	i	i	-15.7	i	i	-0.05	nt	nt	nt	nt	i	i	i
Cc1cc(C)c(C#N)c(SCSCc2ccccc2)n1	i	-9.72*	-17.6	6*	i	-0.67	85.5*	0.38*	110.0%*	125.0%*	nt	nt	nt	KCNK3 inh conf=106.7*;KCNK3 noninduced=i
N/C(=N\OC(=O)CSc1ccccc1)c1ccncc1	i	i	-0.8	i	i	-1.33	nt	nt	nt	nt	nt	nt	nt
CN(CCCNC(=O)c1ccccc1F)CCCNC(=O)c1ccccc1F	i	i	-5.8	i	i	-0.01	nt	nt	nt	nt	nt	nt	nt
CNc1ccccc1C(C)(C)c1cc(-c2cccc(Br)c2)no1	i	-10.7*	-22.1	6*	i	0.61	121.5*	0.457	106.0%*	117.0%*	nt	nt	nt	KCNQ1 ephys val=i;KCNK3 inh conf=121.0*;KCNK3 noninduced=0.15*
O=C(NCc1ccccc1)C1=C[C@H](c2ccc3c(c2)OCO3)C[C@H](OCc2ccc(CO)cc2)O1	i	i	-21.6	i	i	-0.64	nt	nt	nt	nt	nt	nt	nt
CCCOC(=O)c1ccc(NC(=O)c2ccccc2[N+](=O)[O-])cc1	i	-8.8*	-5.2	i	-8.18*	1.23	nt	nt	nt	nt	48.5%*	i	i	KCNK3 inh conf=104.7*;KCNK3 noninduced=i
CCCCC(C(=O)NC1CCCC1)N(Cc1ccco1)C(=O)Cn1nnc(-c2ccc(F)cc2)n1 (centres undefined)	i	-11.8*	-3.9	i	-21.9*	0.19	nt	nt	nt	nt	53.5%*	i	37.0%*	KCNK3 inh conf=92.0*;KCNK3 noninduced=i
O=C(CSc1ccccc1)N1CCCC(N2CCN(c3cccc(Cl)c3)CC2)C1 (centres undefined)	i	i	-8.3	i	i	-1.89	nt	nt	nt	nt	nt	nt	nt
O=C(O)c1ccc(NC2=C(Cl)C(=O)c3ccccc3C2=O)cc1	i	-11.7*	-44.7	15*	-12.4*	-9.06*	167.0*	0.261*	117.7%*	+	nt	nt	nt	KCNK3 inh conf=137.0*;KCNK3 noninduced=0.0923*
O=C(Nc1cccc(Cl)c1)Nc1cc(S(=O)(=O)N2CCCCC2)ccc1Cl	i	i	-30.6	8*	i	1.86	104.0*	0.475	67.0%*	105.0%*	i	i	i
Fc1ccccc1Cc1noc(CN2CCN(C/C=C/c3ccccc3)CC2)n1	i	i	-13.7	i	i	-0.65	nt	nt	nt	nt	i	i	i
CCOC(=O)c1nnn(-c2nonc2-n2cccc2)c1CN1CCC(C)CC1	i	-9.12*	-13.5	6*	-9.3*	-1.35	87.5*	0.394	71.3%*	128.5%*	i	i	32.0%*
O=C(NC1CCCC1)c1ccc2c(c1)N(Cc1ccc(F)cc1)CCS2	i	-9.26*	-12.2	9*	-13.9*	-1.43	75.5*	0.394	98.0%*	90.5%*	74.5%*	i	41.5%*	KCNK3 inh conf=96.3*;KCNK3 noninduced=i
Cc1ccc(-n2c(-c3ccccc3)c[n+]3c2CCc2ccccc2-3)c(C)c1	i	-9.91*	-27.2	15*	-12.7*	-8.17*	98.5*	0.376*	95.3%*	34.5%*	46.5%*	64.5%*	36.0%*
O=C(CSCc1cnn(-c2ccccc2)c1-n1cccc1)NCc1cccs1	i	i	-7.0	7*	i	-6.27*	64.5*	0.504	i	102.5%*	i	i	i
CCN(CC)c1ccc(/C=N/N2CCN(Cc3ccc(Cl)cc3)CC2)c(O)c1	i	i	-3.3	i	i	-1.17	nt	nt	nt	nt	nt	nt	nt
COC(=O)CCC(=O)N1CCCC(C(=O)c2ccc(Cl)cc2C)C1 (centres undefined)	i	i	-3.2	i	i	0.28	nt	nt	nt	nt	nt	nt	nt
COc1ccc2nc3c(cc2c1)c(NC(=O)c1cccs1)nn3CC(C)C	i	-9.84*	-14.4	6*	-8.96*	0.98	143.5*	0.287*	126.7%*	+	i	i	i	KCNK3 inh conf=93.7*;KCNK3 noninduced=0.148*
O=C(O)c1cccc(NC2=C(Cl)C(=O)c3ccccc3C2=O)c1	i	-8.71*	-28.6	16*	i	-7.33*	155.0*	0.28*	118.7%*	+	nt	nt	nt	KCNK3 inh conf=126.3*;KCNK3 noninduced=0.123*
Cc1ccc(C(=O)Nc2ncccc2O)cc1S(=O)(=O)N1CCCCC1	i	i	-6.6	i	i	-0.3	nt	nt	nt	nt	nt	nt	nt
CCN(CC)c1nc(C#N)nc(N(CC)CC)n1	i	i	-7.9	i	i	-0.41	nt	nt	nt	nt	i	i	i

From PubChem BioAssay
